In the library only some 2.2% were active in any assay of this set; here they are far more common.
Ba/F3 V617F tox = loss of viability in JAK2V617F-driven Ba/F3 cells; Ba/F3 EpoR-JAK2V617F viability, ATP luminescence; inhibition, % at 5.6 µM; actives 1.1% (n = 220,000);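 active = inhibition above the campaign mean plus 3 SD over all tested compounds, cut at about 24% in these data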;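 note: cytokine-independent growth of Ba/F3 cells driven by EpoR plus mutant JAK2; 0% = DMSO-treated cells and 100% = JAK inhibitor I control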
BaF3 parental = counter-screen for JAK2V617F inhibitors: parental Ba/F3 viability inhibitors. inhibition, % at 5.6 µM. AID 1486. CellTiter-Glo ATP luminescence. actives 1.1% (n = 220,000);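 active = inhibition above a per-campaign cutoff, the mean inhibition of all tested compounds plus 3 SD, cut at about 27% in these data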;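 note: 0% = DMSO wells and 100% = JAK Inhibitor I control wells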
IEC-6 tox = kills IEC-6 intestinal cells in KLF5 counter-screen. IEC-6 cytotoxicity, luminescence viability. inhibition, % at 5 µM. actives 0.78% (n = 290,000);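 note: 0% = plate median of test compound wells and 100% = cytotoxic reference compound wells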
MT stabilize HCS = stabilizes microtubules in HeLa cells; HeLa tubulin immunostaining HCS, 24 h; share of cells brighter than vehicle mean+2SD; % tubulin-high responders, % at 10 µM; actives 0.83% (n = 200,000); AID 2205;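 active = plate Z-score above 3 for both tubulin-high and condensed-nucleus cell shares, with cell loss under 80%, at 10 µM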;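 note: anti alpha tubulin signal scored within the nucleus-defined area of each cell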
b-catenin transl = modulators of beta-catenin nuclear translocation; actives 0.3% (n = 190,000); HeLa beta-catenin nuclear translocation, immunofluorescence imaging; nuclear translocation activity, % at 5 µM;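 active = nuclear translocation activity above 50% at 5 µM, with a well cell count of 50 or more; inconclusive = wells under 50 cells across six images, flagged as toxic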;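 note: per-cell ratio of nuclear to cytoplasmic median beta-catenin stain intensity; plate controls were DMSO negative control for no effect and GSK-3 inhibitor IX positive control for full effect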
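Test system: human HeLa cells, native beta-catenin. Compound dosing: 5 µM primary single dose, 0.1% DMSO, 0.02–20 µM confirmation series. Incubation: compound exposure 24 h at 37°C. Detection: beta-catenin immunostaining with DAPI counterstain, 20x imaging, 6 fields/well. Read-out basis: Nuclear/cytoplasmic beta-catenin signal ratio, % activation.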
APP 5UTR inh = APP translation inhibition; SH-SY5Y APP 5'UTR-luciferase reporter, luminescence; inhibition, % at 2 µM; actives 0.82% (n = 190,000); AID 1285;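 active = inhibition above a set limit, derived from the sample mean plus 3 SD, cut at about 45% in these data; inconclusive = one replicate passes the limit while the other fails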
IEC-6 tox confirm = confirmation of cytotoxic compounds in rat IEC-6 intestinal epithelial cells | actives 63% (n = 1,900) | inhibition, % at 5 µM | IEC-6 rat intestinal epithelial viability, luminescence | shares compounds with IEC-6 tox;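 note: 0% = vehicle and 100% = reference cytotoxic drug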
Active calls of the source: *; u = inconclusive; x = no result given. Cut-off read from the data, not from the text of the source, unless noted: active = inhibition above about 22%; inactive = the rest.

SMILES | Ba/F3 V617F tox | BaF3 parental | IEC-6 tox | MT stabilize HCS | b-catenin transl | APP 5UTR inh | IEC-6 tox confirm
COC(=O)C[C@]1(C(=O)OC)CN(C#N)N(c2ccc(Cl)cc2)C12c1ccccc1-c1ccccc12 | 98.3* | 96.7* | 101.1* | 43.8 | -0.2 | 95.7* | 92.6*
C[C@@]1(CO)[C@H](O)CC[C@@]2(C)[C@H]1CC[C@H]1C[C@@H]3C[C@@]12CC[C@]3(O)CO | 98.9* | 91.4* | 86.8* | 2.5 | -4.6 | 82.7* | 80.1*
COC(=O)[C@@H]1[C@@H](C(=O)OC)C2(c3ccccc3-c3ccccc32)N(c2ccc(Cl)cc2)N1C#N | 3.5 | 0.6 | 4.3 | 3.5 | -5.2 | -3.3 | x
Cc1ccc(-n2c(O)c(C=Nc3ccccc3N)c(=O)[nH]c2=O)cc1C | 1.1 | 4.1 | 4.5 | 2.3 | -2.3 | -135.2 | x
C[C@H]1O[C@@H](OC2CC[C@]3(C=O)[C@H]4CC[C@]5(C)[C@@H](C6=CC(=O)OC6)CC[C@]5(O)[C@@H]4CC[C@]3(O)C2)CC2OC(C)(C)OC21 (some centres not stated) | x | x | -4.6 | x | x | x | x
COc1cccc(NP(=O)(Oc2ccccc2Cl)Oc2ccccc2Cl)c1 | 1.3 | 5.0 | -8.0 | 2.3 | -0.1 | 17.4 | x
COc1ccc(CNCCc2c(C)[nH]c3ccc(OC(F)(F)F)cc23)c(OC)c1 | x | x | 37.8* | x | x | x | 22.1*
CCOc1ccccc1N=C1SCCCN1C | -4.3 | -1.2 | -5.4 | 3.8 | -6.3 | 2.7 | x
CCC1CCCCN1CC(=O)c1ccc(OC(F)F)cc1 (configuration not stated) | -3.8 | 0.8 | 9.5 | 3.7 | 1.5 | -4.7 | x
Cc1ccccc1-n1c(/C=C/c2ccccn2)nc2ccccc2c1=O | 1.6 | -3.9 | -2.4 | x | -1.9 | x | x
COc1ccc(-n2c(O)c(C(C)=NCCc3c[nH]c4ccccc34)c(=O)[nH]c2=O)cc1 | -0.2 | -1.2 | -9.0 | x | 1.0 | x | x
C[C@H]1[C@H](OC(=O)CCC(=O)NCc2ccc(C(=O)O)cc2)O[C@@H]2O[C@@]3(C)CC[C@H]4[C@H](C)CC[C@@H]1C24OO3 | x | x | 23.6* | x | x | x | 21.1
FC(F)(F)c1ccccc1CCN1CCNCC1 | x | x | 9.3 | x | x | x | x
CCCCCC(=O)N[C@@H](c1ccccc1)[C@@H](O)C(=O)O[C@H]1C[C@@]2(O)[C@@H](OC(=O)c3ccccc3)C3[C@](C)(C(=O)[C@H](O)C(=C1C)C2(C)C)[C@@H](OC1OCC(O)C(O)C1O)C[C@H]1OC[C@@]31OC(C)=O (some centres not stated) | x | x | 67.6* | x | x | x | 54.3*
c1ccc(-c2cc(-c3ccccc3)[n+](-c3ccccc3)c(-c3ccccc3)c2)cc1 | 99.4* | 96.6* | 47.4* | x | 1.3 | x | 47.0*
CC1C(OC(=O)CCC(=O)NC(C)(C)CO)O[C@H]2OC3(C)CC[C@H]4[C@H](C)CCC1C24OO3 (some centres not stated) | x | x | 32.9* | x | x | x | 11.3
COP(=O)(C#Cc1ccccc1)C(O)c1ccc(Br)cc1 (configuration not stated) | -3.1 | 0.1 | -1.6 | x | -1.8 | x | x
CCc1c(C)nc(N)nc1N1N=C1SC(C(C)=O)C(C)=O | -6.8 | 2.4 | 2.5 | 2.8 | 0.9 | -8.0 | x
CN1CCN(Cc2nc3ccccc3n2C)CC1 | -1.6 | 2.9 | -4.5 | 1.7 | -5.1 | -7.1 | x
O=[N+]([O-])NC1=NCCN1Cc1ccc(Cl)nc1 | x | x | 48.5* | x | x | x | 3.6
Cc1c2ccncc2c(C)c2c1[nH]c1ccccc12 | 83.6* | 73.8* | 48.7* | 53.8 | -3.0 | 66.9* | 49.1*
CC1=CC(=C2C(=O)NC(=O)NC2=O)C=C(C(F)(F)F)N1Cc1ccccc1 | 3.1 | 4.8 | 2.0 | 31.8 | 2.0 | -1.0 | x
Cc1nc2ccccc2c(=O)n1-c1ccc(Br)cn1 | 24.7* | 50.8* | 22.1* | x | -3.6 | x | -1.7
CCOC(=O)C1(CCOc2ccccc2)CCN(Cc2ccc(C)s2)CC1 | -4.2 | 0.2 | 0.3 | 2.5 | -0.2 | 5.1 | x
CC(=O)O[C@@]12CO[C@@H]1C[C@@H](O)[C@@]1(C)C(=O)[C@H](O)C3=C(C)[C@@H](OC(=O)[C@H](O)[C@@H](NC(=O)c4ccccc4)c4ccccc4)C[C@@](O)([C@@H](OC(=O)c4ccccc4)C12)C3(C)C (some centres not stated) | x | x | 90.5* | x | x | x | 81.4*
SMILES | Ba/F3 V617F tox | BaF3 parental | IEC-6 tox | MT stabilize HCS | b-catenin transl | APP 5UTR inh | IEC-6 tox confirm
Cc1nc2cc(C(=O)N3CCC4(CC3)OCCO4)ccc2n1-c1ccc(Br)cc1 | -1.4 | 2.4 | -7.2 | 3.7 | 1.4 | 2.9 | x
COc1ccc(C2C(C#N)=C(N)Oc3c2c(=O)oc2ccccc32)cc1Cn1cc([N+](=O)[O-])cn1 (configuration not stated) | 0.3 | 10.1 | -9.6 | 1.7 | 0.4 | 3.0 | x
CCCC1(CCC)C(=O)NC(=Nc2ccc(C)cc2)NC1=O | 1.6 | 6.5 | -1.3 | 6.5 | -2.0 | -23.7 | x
COc1ccc(C2=CC(c3ccc(OC)c(OC)c3)c3c(c4ccccc4oc3=O)O2)cc1OC (configuration not stated) | -0.4 | -1.3 | 28.2* | x | 99.9* | x | 20.8
Cc1cccc(CCNCc2cc3cccc(C)c3[nH]c2=O)c1 | x | x | 4.8 | x | x | x | x
CC(C)CC(NC(=O)CCCNC(=O)CCC(=O)OC1O[C@H]2OC3(C)CC[C@H]4[C@H](C)CCC(C1C)C24OO3)C(=O)O (some centres not stated) | x | x | 29.7* | x | x | x | 22.9*
Cc1ccc(-c2cc(-c3ccc(C)cc3)[n+](C)o2)cc1 | 91.1* | 73.1* | 25.1* | 3.6 | x | -20.0 | 22.6*
COc1ccc(OCC(=O)N2CCCC(N3CCN(c4ccccc4C)CC3)C2)cc1 (configuration not stated) | x | x | -6.6 | x | x | x | x
CC(=O)O[C@@]12CO[C@@H]1C[C@H](OC1OCC(O)C(O)C1O)[C@@]1(C)C(=O)[C@H](O)C3=C(C)[C@@H](OC(=O)[C@H](O)[C@@H](NC(=O)c4ccccc4)c4ccccc4)C[C@@](O)([C@@H](OC(=O)c4ccccc4)C12)C3(C)C (some centres not stated) | x | x | 57.1* | x | x | x | 45.9*
CN1C2CCC1/C(=C/c1ccccn1)C(=O)/C2=C\c1ccccn1 | 100.4* | 103.5* | 58.6* | 61.1 | u | 94.6* | 95.4*
CC/C(=C\C=C\[C@@H]1C=C[C@@H]2CCC[C@H]2[C@@H]1C(=O)c1ccc[nH]1)[C@@H]1O[C@@H]([C@@H](C)C(=O)O)CC[C@@H]1C | 54.9* | 30.7* | 39.2* | 3.4 | 5.8 | -1.6 | 32.8*
